Bioassay records: PubChem BioAssay, several laboratories
FLuc inh counter: firefly luciferase enzyme inhibitors, primary screen, artefact control for luciferase-based inhibitor screens, biochemical, luminescence, ATPLite | Luciferin 4-monooxygenase (Photinus pyralis), P08659 | 10 min | inhibition, % at 10 µM | 1.5% of 200,000 active;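 active = inhibition above about 50% when tested at 10 µM, limit read from the data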
Wee1 degr inh: Wee1 degradation inhibitors, primary screen, cell-based, HeLa, Wee1K328M-luciferase, luminescence; HeLa Luc-Wee1K328M stability; 100% = proteasome inhibitor MG132 effect; reporter increase, % at 5 µM; 1.2% of 220,000 active; Wee1-like protein kinase (Homo sapiens), P30291;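 active = activation above the mean of all tested compounds plus 3 SD, set per screening run, cut at about 8.8% in these data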;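 also: cells exposed to compound for 20 h before luminescence read; 0% = DMSO alone and 100% = MG132 at 30 µM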
PKD1 kinase inh: inhibitors of human PKD1 kinase, biochemical, fluorescence polarization; Serine/threonine-protein kinase D1 (Homo sapiens), Q15139; PKD1 kinase fluorescence polarization assay; inhibition, % (test concentration not listed); 0.056% of 200,000 active; AID 797, 2007; in the data active = inhibition above about 50%
Target sequence (Q15139 whole entry, looked up): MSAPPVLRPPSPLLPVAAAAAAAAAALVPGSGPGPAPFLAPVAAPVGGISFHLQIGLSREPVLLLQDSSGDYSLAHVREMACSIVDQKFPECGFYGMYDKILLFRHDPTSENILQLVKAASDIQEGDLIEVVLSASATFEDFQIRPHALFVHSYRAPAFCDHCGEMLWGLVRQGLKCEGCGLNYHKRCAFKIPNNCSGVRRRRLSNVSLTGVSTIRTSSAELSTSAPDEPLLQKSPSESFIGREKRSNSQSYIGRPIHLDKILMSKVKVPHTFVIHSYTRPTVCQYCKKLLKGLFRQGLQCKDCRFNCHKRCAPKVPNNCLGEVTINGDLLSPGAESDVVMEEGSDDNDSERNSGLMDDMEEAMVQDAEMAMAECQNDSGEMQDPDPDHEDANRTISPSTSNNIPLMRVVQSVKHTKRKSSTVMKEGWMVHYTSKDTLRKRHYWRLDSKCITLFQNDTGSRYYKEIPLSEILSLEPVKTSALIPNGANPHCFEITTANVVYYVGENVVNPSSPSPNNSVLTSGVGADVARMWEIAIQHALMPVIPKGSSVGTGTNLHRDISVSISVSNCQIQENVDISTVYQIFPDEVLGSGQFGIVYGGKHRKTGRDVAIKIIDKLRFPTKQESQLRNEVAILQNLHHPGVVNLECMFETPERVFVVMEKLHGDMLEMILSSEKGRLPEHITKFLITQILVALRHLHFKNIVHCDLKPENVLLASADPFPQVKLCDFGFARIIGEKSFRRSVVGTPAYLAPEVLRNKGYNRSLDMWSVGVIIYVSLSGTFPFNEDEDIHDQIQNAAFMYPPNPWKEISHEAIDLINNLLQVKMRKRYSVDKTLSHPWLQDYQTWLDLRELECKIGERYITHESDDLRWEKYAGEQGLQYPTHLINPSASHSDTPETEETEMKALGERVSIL
PPC-1+TRAIL kill: compounds killing PPC-1 cancer cells with TRAIL present, primary screen, TRAIL potentiator project, ATPLite luminescence, uHTS | cell killing (% activity), % at 4 µM or 5 µM | 0.41% of 220,000 active | PPC-1 cells + TRAIL, ATPLite viability luminescence;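 active = cell killing above 50% in the first pass at 4 µM, then a duplicate retest at 5 µM averaging 50% or more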;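 also: plate controls were cells with TRAIL plus DMSO for no effect and medium-only wells lacking cells for full effect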
FLuc act counter: FLuc activators, initial screening, artefact control for FLuc-dependent activation tests, biochemical, ATPlite luminescence | AID 1027, 2008 | Luciferin 4-monooxygenase (Photinus pyralis), P08659 | activation factor at 10 µM | 200,000 tested, under 10 active | ATPlite luciferase biochemical, 10 min; 0 = ATP-free wells, 1 = DMSO control;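 active = luciferase activation factor, scaled between plate controls, of at least 2 with compound at 10 µM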
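Assay system: Luciferase/luciferin detection reagent, cell-free biochemical luciferase assay / Also added: ATP substrate / Schedule: 10 min at ambient temperature / Measured by: luminescence measurement of luciferase light output / Benchmarks: low control with PBS replacing ATP, high control enzyme plus ATP without compound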
TRAIL sens C8: viability loss with TRAIL in NB7+C8 cells, primary screen, TRAIL sensitizer project, cell-based, ATPlite luminescence | inhibition (viability loss, TRAIL sensitization), % at 10 µM | 1% of 360,000 active | AID 624354, 2012;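 active = compounds causing at least 50% loss of cell viability in the single-dose screen, relative to plate controls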
Numbers without * were called inactive. Sampled rows, rich in hits. Any-hit rate of the full collection: about 2.2%.

For Cc1nc(Cl)nc(N(C)c2ccccc2)c1[N+](=O)[O-] the results were Wee1 degr inh 1, PPC-1+TRAIL kill 11 and TRAIL sens C8 -7.
CCc1ccc(S(=O)(=O)/N=C2\C=C(Nc3ccc(O)cc3)C(=O)c3ccccc32)cc1 was read as TRAIL sens C8 97*.
Screening Fc1ccc(-c2nc(-c3cccs3)no2)cc1 returned Wee1 degr inh 15*, PPC-1+TRAIL kill -3 and TRAIL sens C8 1.
COc1ccc2c(=O)c(-c3ccc4c(c3)OCO4)coc2c1 was read as FLuc inh counter 66*, Wee1 degr inh 0, PKD1 kinase inh -5, PPC-1+TRAIL kill 40, FLuc act counter 0.3 and TRAIL sens C8 57*.
For COc1ccc(C(=O)/C=C2\C(=O)Nc3ccc(Br)cc32)cc1 the results were TRAIL sens C8 59*.
`COc1ccc(C(C[N+](=O)[O-])C2(c3ccc(OC)c(OC)c3)C(=O)c3ccccc3C2=O)cc1` (configuration not stated) gave FLuc inh counter 18, Wee1 degr inh -1, PKD1 kinase inh -6, PPC-1+TRAIL kill 43, FLuc act counter 0.8 and TRAIL sens C8 53*.
For COc1cc(-c2cc(C(=O)N3CCN(c4ccccn4)CC3)c3ccccc3n2)cc(OC)c1OC the results were Wee1 degr inh -2, PKD1 kinase inh -2 and TRAIL sens C8 20.
Screening Oc1cccc2ccc(Nc3ccccn3)nc12 returned FLuc inh counter 5, Wee1 degr inh 3, PKD1 kinase inh -1, PPC-1+TRAIL kill -4, FLuc act counter 0.9 and TRAIL sens C8 83*.
For CC1(C(=O)NS(=O)(=O)c2ccc(F)cc2F)CCN1C(=O)Cc1cc(F)ccc1F (configuration not stated) the results were TRAIL sens C8 1.
`CC(=O)Nc1ccc(NC(=O)c2nc(S(=O)(=O)Cc3cccc(C)c3)ncc2Cl)cc1` gave TRAIL sens C8 90*.
For CCCCCCN1C[C@H](O)[C@@H](n2cc(-c3ccc(F)cc3)nn2)C[C@@H]1c1ccc(C)cc1 the results were TRAIL sens C8 -6.
Screening O=C(Cc1ccccc1)Nc1ccc(N2CCCCC2)cc1 returned FLuc inh counter 73*, Wee1 degr inh 3, PKD1 kinase inh 5, PPC-1+TRAIL kill 25, FLuc act counter 0.3 and TRAIL sens C8 40.
CCC(C)c1ccc(O)c(NC(=O)c2cccnc2)c1 (configuration not stated) was read as FLuc inh counter 0, Wee1 degr inh -3, PKD1 kinase inh 2, PPC-1+TRAIL kill 4, FLuc act counter 1 and TRAIL sens C8 -5.
Screening CCOc1ccc(C(=O)NNC(=O)CN2C(=O)NC3(CCCC3)C2=O)cc1 returned TRAIL sens C8 -17.
`O=C(Cn1nc(-c2ccccc2)ccc1=O)N1CCCCC1` gave TRAIL sens C8 15.
`Cc1ccc(S(=O)(=O)N2CCC(C(=O)NCCc3ccc(S(N)(=O)=O)cc3)CC2)cc1` gave FLuc inh counter -5, Wee1 degr inh 5, PKD1 kinase inh -5, PPC-1+TRAIL kill 53*, FLuc act counter 1.1 and TRAIL sens C8 -6.
`CC(C)c1ccc(NC(=O)C(=O)C2C(=O)Nc3ccccc32)cc1` (configuration not stated) gave FLuc inh counter 52*, Wee1 degr inh -1, PKD1 kinase inh 3, PPC-1+TRAIL kill 10, FLuc act counter 0.5 and TRAIL sens C8 17.
`Cc1ccccc1CC(=O)Nc1ccc(C(=O)N2CCCC2)cc1` gave TRAIL sens C8 16.
For C=CCNc1nc2ccccc2c(=O)[nH]1 the results were FLuc inh counter -3, Wee1 degr inh 4, PKD1 kinase inh -1, PPC-1+TRAIL kill -4, FLuc act counter 1 and TRAIL sens C8 -3.
For C=C(Cl)COc1ccc2c(CC)cc(=O)oc2c1 the results were FLuc inh counter -4, Wee1 degr inh -1, PKD1 kinase inh 2, PPC-1+TRAIL kill 10, FLuc act counter 1 and TRAIL sens C8 21.
For CC(C)C(=O)Nc1cccc(C(=O)Nc2ccccc2C(=O)O)c1 the results were FLuc inh counter 61*, Wee1 degr inh -2, PKD1 kinase inh -7, PPC-1+TRAIL kill -6, FLuc act counter 0.4 and TRAIL sens C8 28.
COc1ccc(C(=O)Nc2nnc(Cc3ccc(OC)c(OC)c3)s2)c(OC)c1 was read as TRAIL sens C8 5.
Screening CC(Oc1ccc(Br)cc1)C(=O)NNC(=O)CCN1CCN(c2ccccc2)CC1 (configuration not stated) returned TRAIL sens C8 28.
`O=C(CN1CCCC1)Nc1ccc([N+](=O)[O-])cc1` gave FLuc inh counter -2, Wee1 degr inh -2, PKD1 kinase inh -5, PPC-1+TRAIL kill -4, FLuc act counter 1 and TRAIL sens C8 -5.
`O=C(Nc1ccc(N2CCCC2)cc1)c1ccccc1F` gave FLuc inh counter 71*, Wee1 degr inh 6, PKD1 kinase inh -10, PPC-1+TRAIL kill 28, FLuc act counter 0.3 and TRAIL sens C8 -8.
For C(=N\NCc1ccccc1)/c1ccc2ncccc2c1 the results were Wee1 degr inh 1, PPC-1+TRAIL kill 18 and TRAIL sens C8 -8.
For N/C(=N\OC(=O)C12CC3CC(CC(C3)C1)C2)c1ccccn1 the results were FLuc inh counter 66*, Wee1 degr inh 2, PKD1 kinase inh -1, PPC-1+TRAIL kill 2, FLuc act counter 0.3 and TRAIL sens C8 25.
For CCOc1ccc(NC(=O)c2cccnc2C(=O)O)cc1 the results were FLuc inh counter 5, Wee1 degr inh 0, PKD1 kinase inh -10, PPC-1+TRAIL kill 0, FLuc act counter 1 and TRAIL sens C8 8.
Screening Cc1ccc(CN2[C@@H](Cc3ccccc3)C(=O)CS2(=O)=O)cc1 returned TRAIL sens C8 64*.
COc1cc(C(O)c2nc(-c3ccc(F)c(Cl)c3)cs2)ccc1F (configuration not stated) was read as TRAIL sens C8 4.
